Results from ChEMBL document CHEMBL3526142, “Biotransformation of a novel antimitotic agent, I-387, by mouse, rat, dog, monkey, and human liver microsomes and in vivo pharmacokinetics in mice” (Drug Metab Dispos, 2011).

How the values were obtained:
[1] = AUC (infinity) in ICR mouse at 1 mg/kg, iv by LC-MS/MS analysis; format: ADME, organism-based; parameters: time infinity, dose 1 mg/kg, route intravenous; details: plasma
Summary of the method: (§1)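 Male ICR mice (5–6 weeks, 20–25 g), single doses of 1, 5 or 15 mg/kg in 10% DMSO/PEG300, given iv by tail vein, ip, or orally by gavage. Three to four mice per time point, euthanized under isoflurane, blood drawn from posterior vena cava. Plasma protein precipitated with acetonitrile containing internal standard, then LC-MS/MS (MRM m/z 388.2→192). Noncompartmental analysis of mean concentration-time data, AUCinf by trapezoidal rule with extrapolation, CL = dose/AUCinf, Cmax read from the curve. F = (AUCnon-iv × dose iv)/(AUCiv × dose non-iv). n = 3 per dose group.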

Liver microsome [2] = assay: Drug metabolism in human liver microsomes assessed as (3-(1H-indol-2-yl)phenyl)(3,4,5-trimethoxyphenyl)methanol formation at 0.5 uM after 2 hrs by LC-MS/MS analysis in presence of 3 mM NADPH; format: ADME
Summary of the method: (§2)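 Pooled liver microsomes (1 mg/ml protein) incubated with 0.5 µM substrate and 3 mM NADPH in 65 mM potassium phosphate, pH 7.4, 1% methanol, at 37°C for 2 h. Stopped with ice-cold acetonitrile containing internal standard, centrifuged. Supernatant analysed by LC-MS/MS on a C18 column, 15-min gradient, with product ion scans for metabolite identification.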

[3] = AUC (infinity) in ICR mouse at 5 mg/kg, ip by LC-MS/MS analysis; format: ADME, organism-based; parameters: time infinity, dose 5 mg/kg, route intraperitoneal; details: plasma; summary of the method: as §1
[4] = Terminal half life in ICR mouse at 1 mg/kg, po via gavage by LC-MS/MS analysis; format: ADME, organism-based; parameters: dose 1 mg/kg, route oral; details: in vivo, read-out: beta t1/2 (converted)
Summary of the method: (§3)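 Male ICR mice (20–25 g) given the compound intraperitoneally or by gavage in 10% DMSO/PEG300. Three to four mice were sacrificed per time point and plasma collected from the vena cava. Plasma was precipitated with acetonitrile containing internal standard and analysed by LC-MS/MS. Noncompartmental analysis of mean concentration-time data: terminal t1/2 = ln2/λz; Tmax by inspection; n = 3/dose group.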

[5] = Bioavailability in ICR mouse at 5 mg/kg, ip by LC-MS/MS analysis; format: ADME, organism-based; details: in vivo; summary of the method: as §1
[6] = Cmax in ICR mouse at 5 mg/kg, ip by LC-MS/MS analysis; format: ADME, organism-based; parameters: dose 5 mg/kg, route intraperitoneal; details: in vivo; summary of the method: as §1
[7] = Cmax in ICR mouse at 1 mg/kg, ip by LC-MS/MS analysis; format: ADME, organism-based; parameters: dose 1 mg/kg, route intraperitoneal; details: in vivo; summary of the method: as §1
[8] = Volume of distribution at steady state in ICR mouse at 15 mg/kg, iv by LC-MS/MS analysis; format: ADME, organism-based; parameters: dose 15 mg/kg, route intravenous; details: in vivo, read-out: Vdss
Summary of the method: (§4)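 Tail-vein injection in male ICR mice (5–6 weeks), vehicle 10% DMSO in PEG300. Serial terminal sampling of 3–4 mice per time point, with posterior vena cava blood. Plasma was acetonitrile-precipitated and measured by LC-MS/MS. Noncompartmental analysis of mean data: t1/2 = ln2/λz, CL = dose/AUC_inf, Vd_ss = CL × MRT_inf; n = 3/dose group.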

[9] = Mean residence time (infinity) in ICR mouse at 1 mg/kg, iv by LC-MS/MS analysis; format: ADME, organism-based; parameters: dose 1 mg/kg, route intravenous; details: in vivo; summary of the method: as §1
[10] = Metabolic stability in human liver microsomes assessed as half life during phase 1 at 0.5 uM by LC-MS/MS analysis in presence of 3 mM NADPH and absence of UDPGA; format: ADME; details: read-out: alphat1/2
Summary of the method: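 Pooled liver microsomes (1 mg/ml) incubated with 0.5 µM substrate and 3 mM NADPH in 65 mM potassium phosphate, pH 7.4, 1% methanol, at 37°C. The phase I+II set also had 5 mM UDPGA, 5 mM D-saccharolactone, 50 µg/ml alamethicin and 3 mM MgCl2. Stopped at 10–90 min with cold acetonitrile plus internal standard. Parent remaining by LC-MS/MS relative to time 0. t1/2 from a two-parameter single exponential decay fit; n = 2–3.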

[11] = Metabolic stability in mouse liver microsomes assessed as half life during phase 1 and 2 at 0.5 uM by LC-MS/MS analysis in presence of 3 mM NADPH and […] UDPGA; format: ADME; details: read-out: alphat1/2
[12] = Cmax in ICR mouse at 15 mg/kg, ip by LC-MS/MS analysis; format: ADME, organism-based; parameters: dose 15 mg/kg, route intraperitoneal; details: in vivo; summary of the method: as §1
Liver microsome [13] = assay: Drug metabolism in dog liver microsomes assessed as (3-(1H-indol-2-yl)phenyl)(3,4,5-trimethoxyphenyl)methanol formation at 0.5 uM after 2 hrs by LC-MS/MS analysis in presence of 3 mM NADPH; format: ADME, Canis lupus familiaris; summary of the method: as §2
[14] = Clearance in ICR mouse at 1 mg/kg, iv by LC-MS/MS analysis; format: ADME, organism-based; parameters: dose 1 mg/kg, route intravenous; details: in vivo; summary of the method: as §1
[15] = Metabolic stability in mouse liver microsomes assessed as half life during phase 1 at 0.5 uM by LC-MS/MS analysis in presence of 3 mM NADPH and absence of UDPGA; format: ADME; details: read-out: alphat1/2
Summary of the method: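 Pooled liver microsomes at 1 mg/ml protein with 3 mM NADPH, 0.5 μM substrate in 65 mM potassium phosphate pH 7.4, 1% methanol, 37°C. Incubations stopped at 10, 20, 30, 60 and 90 min with ice-cold acetonitrile plus internal standard, then LC-MS/MS of parent remaining relative to time 0. Half-life from a two-parameter single exponential decay fit; n = 2 to 3.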

[16] = Mean residence time (infinity) in ICR mouse at 5 mg/kg, po via gavage by LC-MS/MS analysis; format: ADME, organism-based; parameters: dose 5 mg/kg, route oral; details: in vivo; summary of the method: as §1
[17] = Metabolic stability in monkey liver microsomes assessed as half life during phase 1 and 2 at 0.5 uM by LC-MS/MS analysis in presence of 3 mM NADPH and […] UDPGA; format: ADME, Macaca mulatta; details: rhesus monkey, read-out: alphat1/2
[18] = Cmax in ICR mouse at 1 mg/kg, iv by LC-MS/MS analysis; format: ADME, organism-based; parameters: dose 1 mg/kg, route intravenous; details: in vivo; summary of the method: as §1
[19] = Terminal half life in ICR mouse at 1 mg/kg, ip by LC-MS/MS analysis; format: ADME, organism-based; parameters: dose 1 mg/kg, route intraperitoneal; details: in vivo, read-out: beta t1/2 (converted); summary of the method: as §3
[20] = Volume of distribution at steady state in ICR mouse at 5 mg/kg, iv by LC-MS/MS analysis; format: ADME, organism-based; parameters: dose 5 mg/kg, route intravenous; details: in vivo, read-out: Vdss; summary of the method: as §4
[21] = Drug level in monkey liver microsomes assessed as compound retention time treated with 0.5 uM I-387 after 2 hrs by LC-MS/MS analysis; format: ADME, Macaca mulatta; details: rhesus monkey; summary of the method: as §2

## COc1cc(C(=O)c2cccc(-c3cc4ccccc4[nH]3)c2)cc(OC)c1OC
[1]
  AUC(0-inf): 617 ng·h/mL
Liver microsome [2]
  Drug metabolism: metabolite_detected
[3]
  AUC(0-inf): 3750 ng·h/mL
[4]
  half-life: 522 min
[5]
  bioavailability: 95%
[6]
  Cmax: 1440 ng/mL
[7]
  Cmax: 250 ng/mL
[8]
  Vd: 9.8 L/kg
[9]
  MRT inf: 3 h
[10]
  half-life at 0.5 µM: 24 min
[11]
  half-life at 0.5 µM: 39 min
[12]
  Cmax: 4290 ng/mL
Liver microsome [13]
  Drug metabolism: metabolite_detected
[14]
  clearance: 27 mL/min/kg
[15]
  half-life at 0.5 µM: 37 min
[16]
  MRT inf: 8.9 h
[17]
  half-life at 0.5 µM: 11 min
[18]
  Cmax: 550 ng/mL
[19]
  half-life: 480 min
[20]
  Vd: 3.8 L/kg
[21]
  Retention_time: 11.3 min
